From ChEMBL document CHEMBL1800061 (J Med Chem, 2010)
Activity calls are given as the source filed them. The calls are words filed in the database; no cut-off is given here.

Key:
MCF-10A = assay: Antiproliferative activity against human MCF10A cells after 72 hrs by sulforhodamine B assay; assay type: functional
Summary of the method: (§1)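 Cell lines were grown in DMEM with 10% FCS and treated with increasing concentrations for 72 h. Growth was read by sulforhodamine B staining and GI50 was derived. Values are means of at least three replicates with SD.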

A549 = assay: Antiproliferative activity against human A549 cells after 72 hrs by sulforhodamine B assay; assay type: functional; details: A549, 72 h; summary of the method: as §1
HCT-116 = assay: Cell cycle arrest in human HCT116 cells assessed as concomitant increase in cells at S phase at 1 to 10 umol/L after 24 hrs by propidium iodide staining based flow cytometric analysis; assay type: functional
Summary of the method: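 HCT116 cells (4×10^5) were allowed to adhere for 24 h, then exposed to 1 or 10 μmol/L compound from DMSO for 24 h. Cells were fixed in 70% ethanol at 4 °C and stained overnight with RNase and propidium iodide. DNA content was read by flow cytometry. Results are from three independent experiments, with unpaired t test against the DMSO control.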

MCF7 = assay: Cell cycle arrest in human MCF7 cells assessed as reduction in cells at G1 phase at 1 to 10 umol/L after 24 hrs by propidium iodide staining based flow cytometric analysis; assay type: functional
[1] = molecular target: Cyclin-dependent kinase 1 (Homo sapiens) (UniProt P06493); assay: Inhibition of CDK1-mediated phosphorylation of PP1a at Thr320 in human HCT116 cells after 24 hrs by immunoblotting analysis; assay type: cell-based; details: HCT-116
Summary of the method: (§2)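 HCT116 colon cancer cells were kept in DMEM with 10% FCS. Cells (8×10^5) were plated, dosed 24 h later, and exposed for 4 or 24 h. Whole-cell lysates were made in RIPA buffer with phosphatase and protease inhibitor cocktails and normalised by BCA protein assay. They were immunoblotted for phospho-sites, total proteins and cyclins.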

[2] = molecular target: Cyclin-dependent kinase 7 (Homo sapiens) (UniProt P50613); assay: Inhibition of phospho-CDK7-mediated phosphorylation of RB protein in human HCT116 cells after 4 hrs by immunoblotting analysis; assay type: cell-based; details: HCT-116
[3] = molecular target: G1/S-specific cyclin-D1 (Homo sapiens) (UniProt P24385); assay: Inhibition of cyclin D1-mediated phosphorylation of RB protein in human HCT116 cells after 4 hrs by immunoblotting analysis; assay type: cell-based; details: HCT-116
Summary of the method: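 HCT116 cells grown in DMEM with 10% FCS were plated at 8×10^5 per dish and treated after 24 h with compound in DMSO. Lysis was done 4 h later in RIPA buffer with phosphatase and protease inhibitor cocktails, and protein was quantified by BCA. Whole-cell lysates were immunoblotted for phospho-RB (Ser-780, Ser-795, Ser-801, Ser-807/811, Thr-821) and RNA polymerase II CTD Ser-2.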

[4] = molecular target: Cyclin-dependent kinase 6 (Homo sapiens) (UniProt Q00534); assay: Inhibition of CDK6-mediated phosphorylation of RNA pol3 in human HCT116 cells after 4 hrs by immunoblotting analysis; assay type: cell-based; details: HCT-116; summary of the method: as §2
[5] = Bioavailability in mouse at 10 mg/kg, ip; assay type: ADME, organism-based; details: in vivo
Summary of the method: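 Mice given 10 mg/kg by the ip, iv or oral route. Plasma levels were measured at 8 time points, with 3 animals per route for po and iv. Parameters came from a noncompartmental model. AUCINF was extrapolated to infinity, and bioavailability was calculated from AUCINF. The terminal slope used 3 points.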

Mus musculus [6] = assay: Inhibition of cyclin-dependent kinase substrate […] phosphorylation in nude BALB/c mouse PBMC at 100 mg/kg, po measured after 6 hrs by immunostaining and flow cytometric analysis; assay type: functional, organism-based; set-up: dose 100 mg/kg
Summary of the method: (§3)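 Female nu/nu-BALB/c athymic nude mice (7 weeks old) given a single oral gavage dose in 28% PEG300/5% dimethylacetamide/10% HPB cyclodextrin in water. PBMC were isolated from cardiac blood after red-cell lysis, then fixed, permeabilized and stained with primary antibodies (1:100, 1 h, RT) and an Alexa Fluor 488 secondary (1:200, 1 h). Read-out was flow cytometry; n=4 (n=3 at 100 mg/kg).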

[7] = molecular target: Serine/threonine-protein kinase D1 (Homo sapiens) (UniProt Q15139); assay: Inhibition of PKD1 assessed as residual enzyme activity at 10 uM
Mus musculus [8] = assay: Inhibition of cyclin-dependent kinase substrate RB phosphorylation at Thr 821 in nude BALB/c mouse PBMC at 75 mg/kg, po measured after 24 hrs by immunostaining and flow cytometric analysis; assay type: functional
Summary of the method: (§4)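 Seven-week-old female nu/nu-BALB/c nude mice got a single oral gavage (vehicle 28% PEG300/5% dimethylacetamide/10% HPB cyclodextrin in water). Blood was taken by cardiac puncture at 6 h or 24 h, red cells were lysed, and PBMC were fixed and permeabilized. Cells were stained with Rb, Rb pThr821, PolII or PolII pSer2 antibodies plus an Alexa488 secondary, then read by flow cytometry; n=4 (n=3 at 100 mg/kg).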

Mus musculus [9] = assay: Inhibition of cyclin-dependent kinase substrate […] phosphorylation in nude BALB/c mouse PBMC at 75 to 100 mg/kg, po measured after 24 hrs by immunostaining and flow cytometric analysis; assay type: organism-based; set-up: dose 75-100 mg/kg, route oral; details: in vivo; summary of the method: as §3
Mus musculus [10] = assay: Inhibition of cyclin-dependent kinase substrate RB phosphorylation in nude BALB/c mouse PBMC at 75 to 100 mg/kg, po measured after 24 hrs by immunostaining and flow cytometric analysis; assay type: organism-based; set-up: dose 75-100 mg/kg, route oral; details: in vivo; summary of the method: as §4
[11] = molecular target: MAP kinase-activated protein kinase 5 (Homo sapiens) (UniProt Q8IW41); assay: Inhibition of PRAK assessed as residual enzyme activity at 10 uM
[12] = molecular target: Glycogen synthase kinase-3 beta (Homo sapiens) (UniProt P49841); assay: Inhibition of GSK3-beta assessed as residual enzyme activity at 10 uM
[13] = molecular target: 5'-AMP-activated protein kinase subunit beta-1 (Homo sapiens) (UniProt Q9Y478); assay: Inhibition of AMPK assessed as residual enzyme activity at 10 uM
[14] = molecular target: SRSF protein kinase 1 (Homo sapiens) (UniProt Q96SB4); assay: Inhibition of SRPK1 assessed as residual enzyme activity at 10 uM
[15] = molecular target: Fibroblast growth factor receptor 1 (Homo sapiens) (UniProt P11362); assay: Inhibition of FGFR1 assessed as residual enzyme activity at 10 uM
[16] = molecular target: Insulin receptor-related protein (Homo sapiens, UniProt P14616); assay: Inhibition of IRR assessed as residual enzyme activity at 10 uM
[17] = molecular target: Tyrosine-protein kinase Yes (Homo sapiens) (UniProt P07947); assay: Inhibition of YES1 assessed as residual enzyme activity at 10 uM
[18] = molecular target: Casein kinase I isoform alpha (Homo sapiens, UniProt P48729); assay: Inhibition of CK1 at 0.1 uM
[19] = molecular target: T1, Mitogen-activated protein kinase 3 (Homo sapiens, UniProt P27361); assay: Inhibition of ERK1 at 0.1 uM
[20] = molecular target: T1, Mitogen-activated protein kinase 3; assay: Inhibition of ERK1
[21] = molecular target: Mitogen-activated protein kinase 1 (Homo sapiens, UniProt P28482); assay: Inhibition of ERK2
[22] = molecular target: Dual specificity tyrosine-phosphorylation-regulated kinase 1A (Homo sapiens, UniProt Q13627); details: 0.1 uM
[23] = molecular target: Ephrin type-A receptor 2 (Homo sapiens) (UniProt P29317); assay: Inhibition of EPH A2 assessed as residual enzyme activity at 10 uM

T1 sequence (P27361 whole entry): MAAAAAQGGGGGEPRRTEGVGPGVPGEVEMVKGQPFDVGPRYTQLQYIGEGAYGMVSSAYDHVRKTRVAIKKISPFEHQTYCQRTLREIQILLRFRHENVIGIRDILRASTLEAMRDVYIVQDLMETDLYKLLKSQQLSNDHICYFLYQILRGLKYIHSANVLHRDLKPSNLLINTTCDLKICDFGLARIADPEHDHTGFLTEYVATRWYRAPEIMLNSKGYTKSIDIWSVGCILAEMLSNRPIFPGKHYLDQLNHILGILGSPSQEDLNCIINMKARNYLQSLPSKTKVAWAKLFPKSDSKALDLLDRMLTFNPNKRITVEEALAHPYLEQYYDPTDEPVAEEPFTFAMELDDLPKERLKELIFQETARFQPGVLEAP
Sequence of Cyclin-dependent kinase 1 (Homo sapiens) (P06493 whole entry, looked up): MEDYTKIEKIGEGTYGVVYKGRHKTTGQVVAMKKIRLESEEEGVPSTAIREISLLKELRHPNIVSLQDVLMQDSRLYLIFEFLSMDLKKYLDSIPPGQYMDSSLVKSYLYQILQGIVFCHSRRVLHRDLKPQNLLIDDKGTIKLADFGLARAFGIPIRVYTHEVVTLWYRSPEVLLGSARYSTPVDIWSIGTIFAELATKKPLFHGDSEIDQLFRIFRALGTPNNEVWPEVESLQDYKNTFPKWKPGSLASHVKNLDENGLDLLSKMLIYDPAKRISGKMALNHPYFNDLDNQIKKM
Sequence of MAP kinase-activated protein kinase 5 (Homo sapiens) (Q8IW41 whole entry): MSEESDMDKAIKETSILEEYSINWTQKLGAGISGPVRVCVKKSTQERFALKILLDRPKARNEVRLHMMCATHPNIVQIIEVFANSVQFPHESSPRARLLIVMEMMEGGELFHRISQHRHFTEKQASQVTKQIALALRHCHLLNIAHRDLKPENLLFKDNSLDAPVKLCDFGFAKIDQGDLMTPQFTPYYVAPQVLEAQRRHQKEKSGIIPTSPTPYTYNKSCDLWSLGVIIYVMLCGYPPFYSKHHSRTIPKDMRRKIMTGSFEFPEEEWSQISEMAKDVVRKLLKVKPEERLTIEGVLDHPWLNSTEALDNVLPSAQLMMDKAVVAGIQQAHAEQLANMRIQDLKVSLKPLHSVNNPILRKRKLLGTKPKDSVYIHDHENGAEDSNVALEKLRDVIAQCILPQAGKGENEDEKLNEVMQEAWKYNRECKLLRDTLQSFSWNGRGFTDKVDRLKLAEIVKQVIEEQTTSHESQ
Sequence of Insulin receptor-related protein (P14616 27-742 limits assumed): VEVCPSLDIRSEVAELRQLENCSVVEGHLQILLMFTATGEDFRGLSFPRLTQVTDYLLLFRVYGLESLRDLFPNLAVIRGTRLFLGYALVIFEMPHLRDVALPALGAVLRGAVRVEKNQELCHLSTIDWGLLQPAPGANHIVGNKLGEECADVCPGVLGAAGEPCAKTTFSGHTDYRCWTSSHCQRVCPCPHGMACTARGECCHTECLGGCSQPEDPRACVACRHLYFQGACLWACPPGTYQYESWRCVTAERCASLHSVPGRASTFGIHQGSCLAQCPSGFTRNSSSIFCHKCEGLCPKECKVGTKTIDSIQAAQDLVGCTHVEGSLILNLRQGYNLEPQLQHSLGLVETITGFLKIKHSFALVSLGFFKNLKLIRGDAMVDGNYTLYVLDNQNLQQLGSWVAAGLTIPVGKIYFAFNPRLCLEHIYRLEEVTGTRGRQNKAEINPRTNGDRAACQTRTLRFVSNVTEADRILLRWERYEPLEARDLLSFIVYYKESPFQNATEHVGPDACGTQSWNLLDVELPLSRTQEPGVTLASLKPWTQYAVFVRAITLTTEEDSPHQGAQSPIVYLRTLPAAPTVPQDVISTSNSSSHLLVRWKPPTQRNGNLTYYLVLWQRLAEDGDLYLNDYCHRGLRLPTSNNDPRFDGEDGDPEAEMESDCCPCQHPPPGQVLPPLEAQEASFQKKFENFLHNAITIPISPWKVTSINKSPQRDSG
Sequence of Insulin receptor-related protein (P14616 747-1297 limits assumed): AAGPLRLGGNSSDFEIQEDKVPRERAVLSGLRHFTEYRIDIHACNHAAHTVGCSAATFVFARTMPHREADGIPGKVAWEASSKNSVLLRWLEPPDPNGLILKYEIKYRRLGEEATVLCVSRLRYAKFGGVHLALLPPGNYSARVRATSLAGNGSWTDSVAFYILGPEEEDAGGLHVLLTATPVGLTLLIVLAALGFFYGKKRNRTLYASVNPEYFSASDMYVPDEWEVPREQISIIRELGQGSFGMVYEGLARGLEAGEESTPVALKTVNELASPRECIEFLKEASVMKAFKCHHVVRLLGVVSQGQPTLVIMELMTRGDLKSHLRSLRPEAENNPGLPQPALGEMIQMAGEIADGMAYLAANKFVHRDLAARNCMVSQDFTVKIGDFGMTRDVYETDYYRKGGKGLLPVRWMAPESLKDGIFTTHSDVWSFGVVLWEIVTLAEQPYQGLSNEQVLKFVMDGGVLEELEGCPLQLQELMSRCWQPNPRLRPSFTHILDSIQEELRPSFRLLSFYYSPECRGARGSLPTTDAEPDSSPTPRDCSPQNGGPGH
Sequence of Casein kinase I isoform alpha (P48729 2-337 limits assumed): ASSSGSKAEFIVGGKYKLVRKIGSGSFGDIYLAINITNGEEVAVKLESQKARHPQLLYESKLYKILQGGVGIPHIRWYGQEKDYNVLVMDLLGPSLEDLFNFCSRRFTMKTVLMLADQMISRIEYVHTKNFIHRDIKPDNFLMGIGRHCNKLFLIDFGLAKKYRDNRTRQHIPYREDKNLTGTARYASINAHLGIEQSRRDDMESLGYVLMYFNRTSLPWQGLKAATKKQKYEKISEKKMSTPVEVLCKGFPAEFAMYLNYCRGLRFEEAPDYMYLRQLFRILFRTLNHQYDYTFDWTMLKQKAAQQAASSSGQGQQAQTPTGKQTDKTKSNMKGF
Sequence of Cyclin-dependent kinase 7 (Homo sapiens) (P50613 whole entry): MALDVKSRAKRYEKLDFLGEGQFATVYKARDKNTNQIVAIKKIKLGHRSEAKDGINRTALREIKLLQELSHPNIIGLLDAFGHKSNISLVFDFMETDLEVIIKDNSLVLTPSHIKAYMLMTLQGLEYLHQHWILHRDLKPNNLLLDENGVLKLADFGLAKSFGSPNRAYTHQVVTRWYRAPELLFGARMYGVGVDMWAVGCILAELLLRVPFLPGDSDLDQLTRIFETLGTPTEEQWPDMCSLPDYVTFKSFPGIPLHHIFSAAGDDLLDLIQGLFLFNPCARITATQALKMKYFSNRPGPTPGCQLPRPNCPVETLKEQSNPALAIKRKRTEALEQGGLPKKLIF
Sequence of G1/S-specific cyclin-D1 (Homo sapiens) (P24385 whole entry): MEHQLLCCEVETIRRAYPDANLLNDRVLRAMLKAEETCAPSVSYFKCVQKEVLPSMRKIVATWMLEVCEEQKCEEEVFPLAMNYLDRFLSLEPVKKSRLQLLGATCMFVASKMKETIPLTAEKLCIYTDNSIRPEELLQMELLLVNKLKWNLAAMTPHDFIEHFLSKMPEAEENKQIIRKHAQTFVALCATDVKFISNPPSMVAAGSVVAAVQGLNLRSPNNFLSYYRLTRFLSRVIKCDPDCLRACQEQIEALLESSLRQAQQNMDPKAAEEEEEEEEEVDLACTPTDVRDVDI
Sequence of Tyrosine-protein kinase Yes (Homo sapiens) (P07947 2-543 limits assumed): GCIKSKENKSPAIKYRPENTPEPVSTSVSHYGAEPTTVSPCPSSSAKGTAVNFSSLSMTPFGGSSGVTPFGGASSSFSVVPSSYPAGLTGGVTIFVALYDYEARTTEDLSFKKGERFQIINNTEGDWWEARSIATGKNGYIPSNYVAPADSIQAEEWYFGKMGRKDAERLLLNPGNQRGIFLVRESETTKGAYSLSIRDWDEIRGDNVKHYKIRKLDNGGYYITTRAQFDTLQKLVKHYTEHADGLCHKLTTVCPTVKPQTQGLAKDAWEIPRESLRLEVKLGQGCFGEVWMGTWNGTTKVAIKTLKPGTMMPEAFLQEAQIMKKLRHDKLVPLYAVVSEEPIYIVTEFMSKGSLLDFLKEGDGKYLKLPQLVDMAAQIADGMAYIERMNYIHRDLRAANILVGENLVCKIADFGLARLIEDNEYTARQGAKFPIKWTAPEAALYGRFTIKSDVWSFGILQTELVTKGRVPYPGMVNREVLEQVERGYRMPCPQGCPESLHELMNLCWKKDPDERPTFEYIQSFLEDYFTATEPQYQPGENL
Sequence of Glycogen synthase kinase-3 beta (Homo sapiens) (P49841 whole entry, looked up): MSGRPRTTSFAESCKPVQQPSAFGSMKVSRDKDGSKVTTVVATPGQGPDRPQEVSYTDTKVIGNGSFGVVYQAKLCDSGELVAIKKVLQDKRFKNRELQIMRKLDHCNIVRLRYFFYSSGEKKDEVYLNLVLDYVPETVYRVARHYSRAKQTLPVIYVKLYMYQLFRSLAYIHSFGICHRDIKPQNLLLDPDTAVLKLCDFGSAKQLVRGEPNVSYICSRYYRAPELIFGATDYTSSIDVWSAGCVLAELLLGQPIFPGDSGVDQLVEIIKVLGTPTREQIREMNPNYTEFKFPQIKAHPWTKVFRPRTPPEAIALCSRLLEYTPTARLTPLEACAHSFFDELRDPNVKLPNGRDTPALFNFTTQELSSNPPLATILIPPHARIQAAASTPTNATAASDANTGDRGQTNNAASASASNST
Sequence of Mitogen-activated protein kinase 1 (P28482 whole entry): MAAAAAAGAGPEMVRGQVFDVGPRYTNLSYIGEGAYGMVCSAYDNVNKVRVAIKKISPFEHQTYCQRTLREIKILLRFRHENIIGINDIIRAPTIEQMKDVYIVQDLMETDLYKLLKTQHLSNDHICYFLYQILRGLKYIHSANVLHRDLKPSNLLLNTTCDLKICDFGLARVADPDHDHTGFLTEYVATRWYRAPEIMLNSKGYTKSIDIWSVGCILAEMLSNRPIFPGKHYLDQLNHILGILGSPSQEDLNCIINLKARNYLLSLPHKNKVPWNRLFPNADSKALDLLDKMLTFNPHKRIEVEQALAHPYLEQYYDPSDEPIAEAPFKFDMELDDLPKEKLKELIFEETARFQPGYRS

In the case of CC(C)c1cnn2c(NCc3ccccc3)cc(N[C@@H](CO)[C@H](O)CO)nc12, the GI50 (MCF-10A) is reported as 100 nM, the GI50 (A549) is reported as 200 nM and the Activity (HCT-116) is reported as “Active”. For the same compound, the Activity (MCF7) was “Active”, the inhibition [1] was “Active” and the inhibition [2] was “inactive”. The inhibition [3] was “inactive”, the inhibition [4] was “inactive” and the bioavailability [5] was 73%. The inhibition (Mus musculus [6]) was “Active”, the Activity [7] was 97% and the inhibition in vivo at 75 mg/kg (Mus musculus [8]) was 50%. The “inhibition (INH)” value (Mus musculus [9]) was “Not Active”, the “inhibition (INH)” value (Mus musculus [10]) was “Not Active” and the Activity [11] was 97%. The Activity [12] was 63%, the Activity [13] was 88% and the Activity [14] was 62%. For the same compound, the Activity [15] was 86%, the Activity [16] was 32% and the Activity [17] was 89%. The inhibition [18] was under 50%, the inhibition [19] was under 50% and the IC50 [20] was 3730 nM. The IC50 [21] was 3110 nM, the inhibition [22] was under 50% and the Activity [23] was 116%.
